In brackets after ≈: the same amount, converted by molar mass. Activity calls are given as the source filed them. No cut-off for these calls is given here.
How the values were obtained:
Bos taurus [1] = species: Bos taurus; assay: Induction of bovine brain beta-tubulin polymerization at 60 uM using DAPI staining-based by fluorescence assay relative to control
Method in brief: (§1)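 Bovine brain tubulin was loaded with 5 mM GDP in PME buffer (100 mM Pipes, 1 mM MgSO4, 2 mM EGTA, pH 6.9), then gel-filtered into PMED (PME plus 0.1 mM GDP). Tubulin (8 µM, just below critical concentration) with 10 µM DAPI was equilibrated at 37 °C. Ligand (8 or 60 µM) in DMSO (10% v/v final) was added to start the reaction. Fluorescence (ex 360, em 450 nm) was read to steady state against a DMSO-only control.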

Bos taurus [2] = species: Bos taurus; assay: Induction of bovine brain beta-tubulin assembly assessed as prevention of temperature-induced microtubule disassembly at 60 uM at 4 degC by absorption spectrophotometric analysis relative to control
Method in brief: (§2)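 Bovine brain tubulin, 15 µM final, in PMEG buffer (100 mM Pipes, 1 mM MgSO4, 2 mM EGTA, 1 mM GTP, pH 6.9), equilibrated to 37 °C and baseline recorded. Ligand (15 or 60 µM) added, and assembly followed as light scattering at OD 350 nm. The sample was then cooled to 4 °C to follow disassembly. DMSO was 10% v/v final; the control had tubulin plus DMSO only.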

Bos taurus [3] = species: Bos taurus; assay: Induction of bovine brain alpha-tubulin assembly assessed as prevention of temperature-induced microtubule disassembly at 60 uM at 4 degC by absorption spectrophotometric analysis relative to control; method in brief: as §2
Bos taurus [4] = species: Bos taurus; assay: Induction of bovine brain alpha-tubulin assembly assessed as increase in formed microtubule concentration at 60 uM at 37 degC by absorption spectrophotometric analysis relative to control; method in brief: as §2
A2780 = assay: Antiproliferative activity against human A2780 cells after 2 days by alamar blue assay; format: functional, cell-based; settings: A2780, 48 h
[5] = Solubility of the compound in buffer containing 10% DMSO; format: physicochemical
Bos taurus [6] = species: Bos taurus; assay: Induction of bovine brain alpha-tubulin polymerization at 60 uM using DAPI staining-based by fluorescence assay relative to control; method in brief: as §1
Bos taurus [7] = species: Bos taurus; assay: Induction of bovine brain beta-tubulin assembly assessed as increase in formed microtubule concentration at 60 uM at 37 degC by absorption spectrophotometric analysis relative to control; method in brief: as §2
Bos taurus [8] = species: Bos taurus; assay: Induction of bovine brain alpha-tubulin polymerization at 8 uM using DAPI staining-based by fluorescence assay relative to control; method in brief: as §1
Bos taurus [9] = species: Bos taurus; assay: Induction of bovine brain alpha-tubulin assembly assessed as increase in formed microtubule concentration at 15 uM at 37 degC by absorption spectrophotometric analysis relative to control; method in brief: as §2
Bos taurus [10] = species: Bos taurus; assay: Induction of bovine brain beta-tubulin polymerization at 8 uM using DAPI staining-based by fluorescence assay relative to control; method in brief: as §1
Bos taurus [11] = species: Bos taurus; assay: Induction of bovine brain beta-tubulin assembly assessed as prevention of temperature-induced microtubule disassembly at 15 uM at 4 degC by absorption spectrophotometric analysis relative to control; method in brief: as §2
Bos taurus [12] = species: Bos taurus; assay: Induction of bovine brain beta-tubulin assembly assessed as increase in formed microtubule concentration at 15 uM at 37 degC by absorption spectrophotometric analysis relative to control; method in brief: as §2
Bos taurus [13] = species: Bos taurus; assay: Induction of bovine brain alpha-tubulin assembly assessed as prevention of temperature-induced microtubule disassembly at 15 uM at 4 degC by absorption spectrophotometric analysis relative to control; method in brief: as §2

Row | SMILES | Activity (Bos taurus [1]) | Activity (Bos taurus [2]) | Activity (Bos taurus [3]) | Activity (Bos taurus [4]) | IC50 (A2780) [µM] | solubility [5] [µM] | Activity (Bos taurus [6]) | Activity (Bos taurus [7]) | Activity (Bos taurus [8]) | Activity (Bos taurus [9]) | Activity (Bos taurus [10]) | Activity (Bos taurus [11]) | Activity (Bos taurus [12]) | Activity (Bos taurus [13])
1 | O=C(N[C@H]1c2ccccc2C/C=C/COc2cccc3c2[C@H](OC(=O)c2ccccc2)[C@@H]2C[C@@H](CN2C3)OC(=O)[C@@H]1O)c1ccccc1 | inactive | Active | Active | Active | 4 | 60 (≈ 38.7 µg/mL) | inactive | Active | – | – | – | – | – | –
2 | C=CCOc1ccccc1[C@H](NC(=O)c1ccccc1)[C@@H](O)C(=O)O[C@H]1C[C@H]2[C@@H](OC(=O)c3ccccc3)c3c(cccc3OCC=C)CN2C1 | inactive | Active | Active | Active | 8.3 | 60 (≈ 41.3 µg/mL) | inactive | Active | – | – | – | – | – | –
3 | C=CCOc1cccc2c1[C@@H](OC(=O)c1ccccc1)[C@@H]1C[C@H](OC(=O)[C@H](O)[C@@H](NC(=O)c3ccccc3)c3ccccc3CC=C)CN1C2 | inactive | Active | Active | Active | 23.8 | 60 (≈ 40.4 µg/mL) | inactive | Active | – | – | – | – | – | –
4 | C=CCCOc1ccccc1[C@H](NC(=O)c1ccccc1)[C@@H](O)C(=O)O[C@H]1C[C@H]2[C@@H](OC(=O)c3ccccc3)c3c(cccc3OCC=C)CN2C1 | inactive | Active | Active | Active | 5.8 | 60 (≈ 42.2 µg/mL) | inactive | Active | – | – | – | – | – | –
5 | CC(=O)O[C@H]1C(=O)[C@@]2(C)[C@H]([C@H](OC(=O)c3ccccc3)[C@]3(O)C[C@H](OC(=O)[C@H](O)[C@@H](NC(=O)c4ccccc4)c4ccccc4)C(C)=C1C3(C)C)[C@]1(OC(C)=O)CO[C@@H]1C[C@@H]2O | – | – | – | – | – | – | – | – | inactive | Active | inactive | Active | Active | Active
6 | C=CCOc1cccc2c1[C@H](OC(=O)c1ccccc1)[C@@H]1C[C@H](OC(=O)[C@H](O)[C@@H](NC(=O)c3ccccc3)c3ccccc3CC=C)CN1C2 | inactive | Active | Active | Active | 4.7 | 60 (≈ 40.4 µg/mL) | inactive | Active | – | – | – | – | – | –

The remaining lines, values ahead:

Row | Activity (Bos taurus [1]) | Activity (Bos taurus [2]) | Activity (Bos taurus [3]) | Activity (Bos taurus [4]) | IC50 (A2780) [µM] | solubility [5] [µM] | Activity (Bos taurus [6]) | Activity (Bos taurus [7]) | Activity (Bos taurus [8]) | Activity (Bos taurus [9]) | Activity (Bos taurus [10]) | Activity (Bos taurus [11]) | Activity (Bos taurus [12]) | Activity (Bos taurus [13]) | SMILES
7 | inactive | Active | Active | Active | 4.1 | 60 (≈ 39.6 µg/mL) | inactive | Active | – | – | – | – | – | – | O=C(N[C@H]1c2ccccc2OC/C=C/COc2cccc3c2[C@H](OC(=O)c2ccccc2)[C@@H]2C[C@@H](CN2C3)OC(=O)[C@@H]1O)c1ccccc1
8 | inactive | Active | Active | Active | 5.1 | 60 (≈ 38.7 µg/mL) | inactive | Active | – | – | – | – | – | – | O=C(N[C@H]1c2ccccc2C/C=C/COc2cccc3c2[C@@H](OC(=O)c2ccccc2)[C@@H]2C[C@@H](CN2C3)OC(=O)[C@@H]1O)c1ccccc1
9 | inactive | Active | Active | Active | 4.5 | 60 (≈ 40.5 µg/mL) | inactive | Active | – | – | – | – | – | – | O=C(N[C@H]1c2ccccc2OCC/C=C/COc2cccc3c2[C@H](OC(=O)c2ccccc2)[C@@H]2C[C@@H](CN2C3)OC(=O)[C@@H]1O)c1ccccc1

Source: ChEMBL document CHEMBL1926552, “Design and synthesis of simplified taxol analogs based on the T-Taxol bioactive conformation” (Bioorg Med Chem, 2011)
